A selection: hits, their analogues and other compounds. The true share with any hit is near 2.2%.
Env fusion inh: blocks HIV Env-driven cell-cell fusion; inhibition, % at 12.3 µM; hit rate 1.1% among 360,000; HeLa-JRFL Env/CEM21 cell fusion, luciferase;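 active = mean replicate inhibition score of at least 50 and every replicate individually at or above 50; inconclusive = only one of the two criteria met; inactive = mean below 50 and not all replicates reaching 50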;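 also: 0% = plate neutral controls and 100% = maraviroc near 300 nM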
GalR3 antagonist: human GalR3 antagonism; AID 651719; O60755; inhibition, % at 3 µM; hit rate 0.44% among 360,000; HEK293 GalR3-CNG cAMP membrane potential fluorescence; galR3 body fused to GalR1 C-terminus;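 active = inhibition above the screen-wide average plus 3 SD, cut at about 13% in these data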;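 also: forskolin and galanin both at EC90 stimulate the cells; cAMP rise reported by CNG channel membrane potential dye signal; 0% = forskolin plus galanin with DMSO and 100% = forskolin alone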
NR2E3 ag-1: activates human photoreceptor nuclear receptor NR2E3 | GST-NR2E3/biotin-RetCOR TR-FRET, 1536-well | inhibition of corepressor binding, % at 4.78 µM | Q9Y5X4 | hit rate 0.12% among 320,000 | AID 2300;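 active = percent inhibition above the cutoff of mean plus 3 SD of all tested compounds, set per screening campaign, cut at about 20% in these data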;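 also: 0% = DMSO wells and 100% = biotin wells as full block of FRET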
Target sequence (Q9Y5X4 whole entry, looked up): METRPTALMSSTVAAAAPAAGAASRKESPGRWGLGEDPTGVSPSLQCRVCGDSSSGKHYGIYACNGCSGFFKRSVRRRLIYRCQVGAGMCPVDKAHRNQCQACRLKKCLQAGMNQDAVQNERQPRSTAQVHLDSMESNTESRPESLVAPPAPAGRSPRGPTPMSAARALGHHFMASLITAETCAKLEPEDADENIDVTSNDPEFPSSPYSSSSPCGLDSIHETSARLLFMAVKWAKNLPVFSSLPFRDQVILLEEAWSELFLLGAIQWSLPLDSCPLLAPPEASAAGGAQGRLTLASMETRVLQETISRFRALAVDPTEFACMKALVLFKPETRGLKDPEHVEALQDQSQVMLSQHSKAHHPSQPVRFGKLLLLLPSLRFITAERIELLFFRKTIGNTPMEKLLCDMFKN
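System: GST-tagged NR2E3 plus biotinylated RetCOR corepressor; Amount: 1.35 nM GST-tagged NR2E3 final; Dosing: single nominal compound dose of 4.8 µM; Schedule: 5 h incubation at 4 °C; Technique: TR-FRET with europium anti-GST and streptavidin-D2, 340 nm excitation; Controls: biotin wells as high control, 0.6% DMSO wells as low control.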
NR2E3 ag-2: agonists of human NR2E3 nuclear receptor; Q9Y5X4; CHO-S Gal4-NCOR/VP16-NR2E3 two-hybrid, luciferase; inhibition of corepressor binding, % at 3.98 µM; hit rate 0.35% among 360,000; AID 602229;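 active = inhibition above the mean of all tested compounds plus 3 SD, cut at about 70% in these data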;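 also: 0% = DMSO with NR2E3 transfected cells and 100% = cells lacking NR2E3 construct; higher means lower luciferase signal from less NR2E3 corepressor binding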
GAA850 FXN act: increases GAA850 frataxin promoter reporter activity; hit rate 0.56% among 360,000; HEK293 lucGAA850 FXN promoter luciferase reporter, 24 h; percent of 10 µM SAHA response; activation, % at 6 µM;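 active = activation above the average of all compounds screened plus 3 SD, cutoff fixed separately per campaign, cut at about 7.5% in these data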;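 also: 0% = DMSO wells and 100% = 10 µM SAHA wells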
V-ATPase pHluor: alters yeast V-ATPase proton transport. S. cerevisiae, pHLuorin cytosolic pH fluorescence. AID 504577. response, % at 10 µM. hit rate 0.37% among 350,000; in the data active = response mostly above about 7.3%, no sharp cut-off; inactive = mostly below about 5.4%; also: actives read high
GAA30 counter: counter-screen for GAA850 frataxin promoter activators: GAA30 promoter activation; shares compounds with GAA850 FXN act; HEK293 lucGAA30 FXN promoter luciferase, 24 h; DMSO = 0%, 5 µM ipriflavone = 100%; activation, % at 6 µM; hit rate 66% among 1,900; AID 588350;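 active = mean activation above the mean of solvent-only control wells plus 3 SD, cut at about 22% in these data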;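 also: counterscreen of GAA850 promoter hits where activity marks nonselective or luminescence artifacts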
FXN GAA850 conf: confirmation of GAA850 frataxin (FXN) promoter activators; shares compounds with GAA850 FXN act; hit rate 86% among 1,900; activation, % at 6 µM; HEK293 lucGAA850 FXN promoter luciferase reporter, 24 h; 100% = activation by SAHA;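 active = mean activation above a set limit taken from the primary screen, cut at about 8% in these data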;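 also: 0% = DMSO wells and 100% = 10 µM SAHA wells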
* hit, by the source's call; ? = inconclusive; nt = no result given; [ ] = dose if it differs, or a comment.

SMILES	Env fusion inh	GalR3 antagonist	NR2E3 ag-1	NR2E3 ag-2	GAA850 FXN act	V-ATPase pHluor	GAA30 counter	FXN GAA850 conf
CCN(C[C@H]1N[C@@](CC)(C(=O)OC)[C@H]2C(=O)N(Cc3ccccc3)C(=O)[C@@H]12)C(=O)Nc1ccc(C)cc1	56*	-1	nt	1	14*	-2	33*	12*
CCN(C[C@H]1N[C@@](Cc2ccccc2)(C(=O)OC)[C@H]2C(=O)N(Cc3ccccc3)C(=O)[C@@H]12)C(=O)Nc1ccc(C)cc1	-45	-8	nt	-18	-7	3	nt	nt
CCN(C[C@H]1N[C@@](CC)(C(=O)OC)[C@H]2C(=O)N(Cc3ccccc3)C(=O)[C@@H]12)C(=O)COc1ccccc1	?	-1	nt	-19	8.0*	2	28*	14*
CCN(C[C@H]1N[C@@](CC)(C(=O)OC)[C@H]2C(=O)N(Cc3ccccc3)C(=O)[C@@H]12)C(=O)Nc1ccc(Cl)cc1	86*	-3	nt	-16	15*	2	31*	14*
O=C(CSc1nc(-c2ccc(F)cc2)cs1)N1CCOCC1	nt	0	-1	-67	8.1*	-1	74*	27*
Cc1cccc(COCC(Cc2ccccc2)N2CCN(C(=O)c3cccc(C)c3)CCC2=O)c1 (stereo not given)	51	-7	-1	10	2	0	nt	nt
C[n+]1c2cc(N)ccc2cc2ccc(N)cc21	-101	-3	nt	-23	20*	-51	16	138*
O=C(C[C@H]1CC[C@H](NC(=O)c2ccccn2)[C@H](CO)O1)NCc1cc(F)cc(F)c1	11[16.7 µM]	nt	nt	nt	nt	nt	nt	nt
COc1ccc(-c2nnc3sc(C4CCCCC4)nn23)cc1OC	-11	10	-1	-1	8.8*	-1	10	11*
Cc1ccc(CNc2ccc3c(c2)ncn3C(C)(C)C)cc1	-28	-3	0	-112	10.0*	6	107*	37*
O=C(Cn1ncc(Cl)c(Cl)c1=O)N1CCN(S(=O)(=O)c2ccc3ccccc3c2)CC1	-15	-5	16	-5	9.7*	0	-63	16*
O=C1C2C3C=CC(C4CC34)C2C(=O)N1/N=C/c1ccc([N+](=O)[O-])o1 (stereo not given)	-26	-4	6	8	9.6*	-1	-2	12*
CCOC(=O)c1c(-c2ccccc2)csc1NC(=O)CSc1nnc(C)s1	45	-3	2	-9	5	1	nt	nt
COc1ccc(S(=O)(=O)N(C)C[C@H]2OCCCC[C@H](C)Oc3ccc(NS(=O)(=O)c4ccccc4)cc3C(=O)N([C@@H](C)CO)C[C@H]2C)cc1	11[16.7 µM]	nt	nt	nt	nt	nt	nt	nt
CCOc1cc(S(=O)(=O)n2cc(-c3ccc(F)cc3)c(N)n2)cc(OCC)c1OCC	nt	-2	5	6	-3	0	nt	nt
Cc1ccc(C(=O)CSc2nc3cc(S(=O)(=O)N4CCOCC4)ccc3o2)cc1	-43	-1	-2	23	2	7	nt	nt
Cc1ccc(CNc2ccc3c(c2)ncn3C)cc1	-55	-1	4	-104	6	0	nt	nt
O=C1c2ccccc2-c2cccc(C(=O)N3CCCCCC3)c21	-2	-2	1	21	0	1	nt	nt
Cc1ccc2nc(N3CCN(c4cccc(C)c4C)CC3)c3nnnn3c2c1	-21	-3	-2	-8	4	1	nt	nt
COc1ccc(S(=O)(=O)Nc2ccc3c(c2)C(=O)N([C@H](C)CO)C[C@@H](C)[C@@H](CN(C)C(=O)C2CCCCC2)OCCCC[C@H](C)O3)cc1	3[16.7 µM]	nt	nt	nt	nt	nt	nt	nt
CCN(CC)CCN(C(=O)c1ccc2c(c1)CCCC2)c1nc2ccc(F)cc2s1	-28	-1	-2	-38	0	1	nt	nt
CCC(=O)OCC(=O)N=c1sccn1Cc1ccccc1Cl	9	-1	-3	-8	2	2	nt	nt
